Measurements as given in ChEMBL document CHEMBL4145645, “Bioactive Phenolic Components from the Twigs of Atalantia buxifolia” (J Nat Prod, 2018).

How the values were obtained:
[1] = test system: A549; test: Cytotoxicity against human A549 cells by MTT assay; type: functional, cell-based
[2] = test system: MDA-MB-231; test: Cytotoxicity against human MDA-MB-231 cells by MTT assay; type: functional, cell-based
[3] = test system: HepG2; test: Cytotoxicity against human HepG2 cells by MTT assay; type: functional, cell-based
[4] = test system: Neutrophil; test: Antiinflammatory activity in human neutrophils assessed as inhibition of fMLP/CB-induced elastase release preincubated for 5 mins followed by fMLP/CB stimulation and measured for 10 mins using MeO-Suc-Ala-Ala-Pro-Val-p-nitroanilide as substrate; type: functional, cell-based
In short: (§1)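 Human neutrophils stimulated with fMLF. For the superoxide read-out, cells were equilibrated in ferricytochrome c at 0.6 mg/mL. Other steps for superoxide generation and elastase release followed an earlier published protocol. Values are means ± SEM, n = 3 or 4.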

[5] = test system: Neutrophil; test: Antiinflammatory activity in human neutrophils assessed as inhibition of fMLP/CB-induced superoxide anion generation preincubated for 5 mins followed by cytochalasin B/fMLP addition for 3 mins by superoxide dismutase inhibitable reduction of ferricytochrome c based assay; type: functional, cell-based; in short: as §1
[6] = Selectivity index, ratio of CC50 for human HuH7 cells to EC50 for DENV2 infected in human HuH7 cells; type: toxicity, cell-based; conditions: read-out: Ratio CC50/EC50
[7] = test system: dengue virus type 2; test: Antiviral activity against DENV2 infected in human HuH7 cells; type: functional, organism-based; conditions: Huh-7
[8] = Homo sapiens, MDA-MB-231, read-out: IC50

For `C=C(C)C(O)CC/C(C)=C/COc1ccc2ccc(=O)oc2c1` (configuration not stated), the IC50 [1] was greater than 20 µg/mL, the IC50 [2, 8] was greater than 20 µg/mL and the IC50 [3] was greater than 20 µg/mL.

`CC(C)=CCOc1ccc(C(=O)/C=N/O)cc1` gave an IC50 [1] greater than 20 µg/mL, an IC50 [2, 8] greater than 20 µg/mL and an IC50 [3] greater than 20 µg/mL.

`C=CC(C)(C)c1cc2ccc(O)cc2oc1=O` gave an IC50 [1] greater than 20 µg/mL, an IC50 [2, 8] greater than 20 µg/mL and an IC50 [3] greater than 20 µg/mL.

Compound `COc1cc(O)c2c(=O)c3cccc(O)c3n(C)c2c1CC=C(C)C` [GLYCOCITRINE I] has an IC50 [1] greater than 20 µg/mL, an IC50 [2, 8] greater than 20 µg/mL and an IC50 [3] greater than 20 µg/mL.

Compound `COc1cc2c(c3[nH]c4ccccc4c(=O)c13)C=CC(C)(C)O2` has an IC50 [1] greater than 20 µg/mL, an IC50 [2, 8] greater than 20 µg/mL and an IC50 [3] greater than 20 µg/mL.

`C/C(=C\COc1ccc2ccc(=O)oc2c1)C/C=C/C(C)(C)OO` showed an IC50 [1] greater than 20 µg/mL, an IC50 [2, 8] greater than 20 µg/mL and an IC50 [3] greater than 20 µg/mL.

In the case of `CC(C)=CCc1c(O)c(CC=C(C)C)c2c(c1O)c(=O)c1cccc(O)c1n2C`, the IC50 [1] is reported as greater than 20 µg/mL, the IC50 [2, 8] is reported as greater than 20 µg/mL and the IC50 [3] is reported as greater than 20 µg/mL.

Work on `CC1(C)C=Cc2c(cc(O)c3c(=O)cc(-c4ccc(O)cc4)oc23)O1` [ATALANTOFLAVONE] yielded an IC50 [1] greater than 20 µg/mL, an IC50 [2, 8] greater than 20 µg/mL and an IC50 [3] greater than 20 µg/mL.

In the case of `C=C(C)C(CC/C(C)=C/COc1ccc2ccc(=O)oc2c1)OO` (configuration not stated), the IC50 [1] is reported as greater than 20 µg/mL, the IC50 [2, 8] is reported as greater than 20 µg/mL and the IC50 [3] is reported as greater than 20 µg/mL.

For `COC(=O)/C(C)=C/COc1ccc(C(=O)OC)cc1`, the IC50 [1] was greater than 20 µg/mL, the IC50 [2, 8] was greater than 20 µg/mL and the IC50 [3] was greater than 20 µg/mL.

`CO/N=C/C(=O)c1ccc(O/C=C/[C@H](C)C(=O)OC)cc1` showed an IC50 [1] greater than 20 µg/mL, an IC50 [2, 8] greater than 20 µg/mL and an IC50 [3] greater than 20 µg/mL.

For `CC(C)=CCc1c2c(c3[nH]c4c(O)cccc4c(=O)c3c1O)C=CC(C)(C)O2` [ATALAPHYLLININE], the IC50 [1] was 7.8 µM, the IC50 ([2]; mda-mb-231) was “Not Active” and the IC50 [3] was 6.5 µM.

`CC(C)=CCc1c2c(c3c(c1O)c(=O)c1ccccc1n3C)C=CC(C)(C)O2` gave an IC50 [1] greater than 20 µg/mL, an IC50 [2, 8] greater than 20 µg/mL and an IC50 [3] greater than 20 µg/mL.

Work on `COC(=O)c1cccc(O)c1OC` [METHYL 3-HYDROXY-2-METHOXYBENZOATE] yielded an IC50 [1] greater than 20 µg/mL, an IC50 [2, 8] greater than 20 µg/mL and an IC50 [3] greater than 20 µg/mL.

For `CC1(C)C=Cc2c(ccc3ccc(=O)oc23)O1` [SESALIN], the IC50 [4] was greater than 10 µM, the IC50 [1] was greater than 20 µg/mL and the IC50 [2, 8] was greater than 20 µg/mL. It also gave an IC50 [5] of 4.7 µM and an IC50 [3] greater than 20 µg/mL.

`O=c1cc(N2CCOCC2)oc2c(-c3ccccc3)cccc12` [LY-294002] gave an IC50 [4] of 5.1 µM and an IC50 [5] of 2.1 µM.

With `CO/N=C/C(=O)c1ccc(OC/C=C(\C)C(=O)OC)cc1` the IC50 [1] was greater than 20 µg/mL, the IC50 [2, 8] was greater than 20 µg/mL and the IC50 [3] was greater than 20 µg/mL.

Work on `COC(=O)/C=C/c1ccc(O)c(OC)c1` yielded an IC50 [1] greater than 20 µg/mL, an IC50 [2, 8] greater than 20 µg/mL and an IC50 [3] greater than 20 µg/mL.

`COc1c2ccoc2cc2oc(=O)ccc12` [BERGAPTEN] gave an IC50 [1] greater than 20 µg/mL, an IC50 [2, 8] greater than 20 µg/mL and an IC50 [3] greater than 20 µg/mL.

In the case of `CC(C)=CCOc1c2occc2cc2ccc(=O)oc12` [PENTOSALEN], the IC50 [4] is reported as greater than 10 µM, the IC50 [1] is reported as greater than 20 µg/mL and the IC50 [2, 8] is reported as greater than 20 µg/mL. It also gave an IC50 [5] of 0.2 µM and an IC50 [3] greater than 20 µg/mL.

In the case of `CC1(C)C=Cc2c(cc(O)c3c(=O)c4cccc(O)c4[nH]c23)O1` [ATOLAPHYLLIDINE], the IC50 [1] is reported as 7.8 µM, the IC50 ([2]; mda-mb-231) is reported as “Not Active” and the IC50 [3] is reported as 7.3 µM.

`CC(C)=CCc1c2c(c3[nH]c4ccccc4c(=O)c3c1O)C=CC(C)(C)O2` [SEVERIFOLINE] gave an IC50 [1] greater than 20 µg/mL, an IC50 [2, 8] greater than 20 µg/mL and an IC50 [3] greater than 20 µg/mL.

With `CO/N=C/C(=O)c1ccc(O)cc1` the IC50 [4] was greater than 10 µM, the IC50 [1] was greater than 20 µg/mL and the IC50 [2, 8] was greater than 20 µg/mL. For the same compound, the IC50 [5] was 4.8 µM and the IC50 [3] was greater than 20 µg/mL.

`COc1cccc2c(=O)c3c(O)cc4c(c3n(C)c12)C=CC(C)(C)O4` gave an IC50 [1] greater than 20 µg/mL, an IC50 [2, 8] greater than 20 µg/mL and an IC50 [3] greater than 20 µg/mL.

In the case of `COC(=O)c1ccc(O)cc1` [METHYLPARABEN], the IC50 [1] is reported as greater than 20 µg/mL, the IC50 [2, 8] is reported as greater than 20 µg/mL and the IC50 [3] is reported as greater than 20 µg/mL.

`CC(C)=CCOc1c2ccoc2cc2oc(=O)ccc12` [ISOIMPERATORIN] showed an IC50 [4] greater than 10 µM, an IC50 [1] greater than 20 µg/mL and an IC50 [2, 8] greater than 20 µg/mL. The IC50 [5] was 2.6 µM and the IC50 [3] was greater than 20 µg/mL.

With `CC(C)=CCc1c2c(c3c(c1O)c(=O)c1cccc(O)c1n3C)C=CC(C)(C)O2` the IC50 [4] was 3.7 µM, the IC50 [1] was greater than 20 µg/mL and the IC50 [2, 8] was greater than 20 µg/mL. It also gave an IC50 [5] greater than 10 µM, a selectivity ratio [6] of 6.3 and an IC50 [3] greater than 20 µg/mL. It also gave an EC50 [7] of 5.3 µM.

In the case of `COc1cccc2c1C(=O)c1c(O)c3c(c(O)c1C2=O)C[C@@](O)(C(=O)CO)C[C@@H]3O[C@H]1C[C@H](N)[C@H](O)[C@H](C)O1` [DOXORUBICIN], the IC50 [1] is reported as 0.6 µM.

`C/C(=C\COc1ccc2ccc(=O)oc2c1)C/C=C/C(C)(C)O` gave an IC50 [1] greater than 20 µg/mL, an IC50 [2, 8] greater than 20 µg/mL and an IC50 [3] greater than 20 µg/mL.

With `COC1=CC(=O)c2cc(C)ccc2C1=O` the IC50 [1] was greater than 20 µg/mL, the IC50 [2, 8] was greater than 20 µg/mL and the IC50 [3] was greater than 20 µg/mL.

Work on `CC1(C)CC[C@]2(C)CC[C@H]3[C@]4(C)CC[C@H]5C(C)(C)C(=O)CC[C@]5(C)[C@H]4CC[C@@]3(C)[C@@H]2C1` yielded an IC50 [1] greater than 20 µg/mL, an IC50 [2, 8] greater than 20 µg/mL and an IC50 [3] greater than 20 µg/mL.
